Values after ≈ are worked out from the molar mass of the structure shown. Active and inactive are the calls of the source. The rule behind the calls is not given here. Starred links: 1 amine or outer side, 2 acyl side, 3 side chain; linkers in the order of their positions; H or OH if unused. Positions of bridges follow the written chain, without caps; N, C: chain ends. Non-standard residues stand in square brackets, D forms with d. Residues, ends and D or L forms follow the SMILES beside them. *: point of attachment. hTyr(3S-OH,4S-OH,3'-OSO3H) = N[C@H](C(=O)O)[C@H](O)[C@@H](O)c1ccc(O)c(OS(=O)(=O)O)c1; Orn(4R-OH,5R-OH) = O=C([C@H](C[C@@H](O)[C@@H](O)N[*:3])N[*:1])[*:2]; Pro(3S-OH,4S-Me) = C[C@H]1CN[C@H](C(=O)O)[C@H]1O; X1 = CCCCCOc1ccc(-c2cc(-c3ccc(C(=O)*)cc3)no2)cc1; Gln(3R-OH) = NC(=O)C[C@@H](O)[C@H](N)C(=O)O; Hyp = O=C(O)[C@@H]1C[C@@H](O)CN1
Legend:
Nakaseomyces glabratus [1] = experiment: Antimicrobial activity against Candida glabrata TG162 containing calcineurin deltacnb1 mutant at 0.8 mg/ml after 48 hrs; format: functional, organism-based
Summary of the method: (§1)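 Spot assay: serial 10-fold dilutions of log-phase cells spotted on minimal-medium plates containing micafungin, Congo red or calcofluor white. Plates incubated 48 h at 30°C; each test repeated at least three times.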

Nakaseomyces glabratus [2] = experiment: Antimicrobial activity against Candida glabrata TG172 containing deltacrz1 mutant at 0.8 mg/ml after 48 hrs; format: functional, organism-based; summary of the method: as §1
Nakaseomyces glabratus [3] = experiment: Antimicrobial activity against Candida glabrata TG162 containing calcineurin deltacnb1 mutant by colorimetric microdilution method; format: functional
Summary of the method: (§2)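 MIC by commercially prepared colorimetric broth microdilution panel; agents tested were fluconazole, miconazole, itraconazole, voriconazole and amphotericin B.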

Nakaseomyces glabratus [4] = experiment: Antimicrobial activity against wild type Candida glabrata TG11 by colorimetric microdilution method; format: functional; summary of the method: as §2
Nakaseomyces glabratus [5] = experiment: Antimicrobial activity against calcineurin deltacnb1 mutant containing Candida glabrata TG163 complemented with CNB1 gene by colorimetric microdilution method; format: functional; summary of the method: as §2
Nakaseomyces glabratus [6] = experiment: Antimicrobial activity against deltacrz1 mutant containing Candida glabrata TG173 complemented with CRZ1 gene by colorimetric microdilution method; format: functional; summary of the method: as §2
Nakaseomyces glabratus [7] = experiment: Antimicrobial activity against Candida glabrata TG172 containing deltacrz1 mutant by colorimetric microdilution method; format: functional; summary of the method: as §2
Nakaseomyces glabratus [8] = experiment: Fungicidal activity against Candida glabrata TG162 containing calcineurin deltacnb1 mutant at 0.03 ug/ml after 24 hrs by colorimetric microdilution method; format: functional, organism-based
Summary of the method: (§3)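 Log-phase cells at 2.5 × 10^3 CFU/ml in minimal medium, with or without micafungin (dissolved in distilled water). OD600 read after 24 h. Percent absorbance at 0.03 μg/ml relative to drug-free culture; mean and SD of three independent experiments.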

Nakaseomyces glabratus [9] = experiment: Fungicidal activity against calcineurin deltacnb1 mutant containing Candida glabrata TG163 complemented with CNB1 gene at 0.03 ug/ml after 24 hrs by colorimetric microdilution method; format: functional, organism-based; summary of the method: as §3
Nakaseomyces glabratus [10] = experiment: Fungistatic activity against wild type Candida glabrata TG11 at 0.03 ug/ml after 24 hrs by colorimetric microdilution method; format: functional, organism-based
Nakaseomyces glabratus [11] = experiment: Fungicidal activity against deltacrz1 mutant containing Candida glabrata TG173 complemented with CRZ1 gene at 0.03 ug/ml after 24 hrs by colorimetric microdilution method; format: functional, organism-based; summary of the method: as §3
Nakaseomyces glabratus [12] = experiment: Fungicidal activity against Candida glabrata TG172 containing deltacrz1 mutant at 0.03 ug/ml after 24 hrs by colorimetric microdilution method; format: functional, organism-based; summary of the method: as §3
Nakaseomyces glabratus [13] = experiment: Fungicidal activity against Candida glabrata TG162 containing calcineurin deltacnb1 mutant assessed as reduction in […] cell viability by time kill study; format: functional, organism-based
Summary of the method: (§4)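 Time-kill: log-phase cells at 5 × 10^5 CFU/ml in minimal medium with agitation, with or without fluconazole at several concentrations. Total cells counted by hemocytometer, viable cells by plating dilutions on YPD. Read-out is percent viability; mean and SD of three independent experiments.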

Nakaseomyces glabratus [14] = experiment: Antimicrobial activity against Candida glabrata TG172 containing deltacrz1 mutant assessed as reduction in […] cell viability by time kill study; format: functional, organism-based; summary of the method: as §4
Nakaseomyces glabratus [15] = experiment: Antimicrobial activity against deltacrz1 mutant containing Candida glabrata TG173 complemented with CRZ1 gene assessed as reduction in […] cell viability by time kill study; format: functional, organism-based; summary of the method: as §4
Nakaseomyces glabratus [16] = experiment: Fungistatic activity against calcineurin deltacnb1 mutant containing Candida glabrata TG163 complemented with CNB1 gene assessed as reduction in […] cell viability by time kill study; format: functional, organism-based; summary of the method: as §4
Nakaseomyces glabratus [17] = experiment: Fungistatic activity against wild type Candida glabrata TG11 assessed as reduction in […] cell viability by time kill study; format: functional, organism-based; summary of the method: as §4
Nakaseomyces glabratus [18] = experiment: Antimicrobial activity against Candida glabrata TG162 containing calcineurin deltacnb1 mutant at 1 mg/ml after 48 hrs; format: functional, organism-based; summary of the method: as §1
Nakaseomyces glabratus [19] = experiment: Antimicrobial activity against Candida glabrata TG172 containing deltacrz1 mutant at 1 mg/ml after 48 hrs; format: functional, organism-based; summary of the method: as §1

| SMILES | MIC (Nakaseomyces glabratus [3]) [µg/mL] | MIC (Nakaseomyces glabratus [4]) [µg/mL] | MIC (Nakaseomyces glabratus [5]) [µg/mL] | MIC (Nakaseomyces glabratus [6]) [µg/mL] | MIC (Nakaseomyces glabratus [7]) [µg/mL] | further results |
| --- | --- | --- | --- | --- | --- | --- |
| O=S(=O)(O)c1cc(Nc2nc(Nc3ccccc3)nc(N(CCO)CCO)n2)ccc1/C=C/c1ccc(Nc2nc(Nc3ccccc3)nc(N(CCO)CCO)n2)cc1S(=O)(=O)O | – | – | – | – | – | growth inhibition (GI) (Nakaseomyces glabratus [1]): Active; growth inhibition (GI) (Nakaseomyces glabratus [2]): inactive |
| CCC(C)n1ncn(-c2ccc(N3CCN(c4ccc(OCC5COC(Cn6cncn6)(c6ccc(Cl)cc6Cl)O5)cc4)CC3)cc2)c1=O (centres undefined) [ITRACONAZOLE] | 0.5 (≈ 0.709 µM) | 2 (≈ 2.83 µM) | 2 (≈ 2.83 µM) | 1 (≈ 1.42 µM) | 1 (≈ 1.42 µM) | – |
| C[C@@H]1[C@H](O)[C@@H](C)/C=C/C=C/C=C/C=C/C=C/C=C/C=C/[C@H](O[C@@H]2O[C@H](C)[C@@H](O)[C@H](N)[C@@H]2O)C[C@@H]2O[C@](O)(C[C@@H](O)C[C@@H](O)[C@H](O)CC[C@@H](O)C[C@@H](O)CC(=O)O[C@H]1C)C[C@H](O)[C@H]2C(=O)O [AMPHOTERICIN B] | 0.5 (≈ 0.541 µM) | 0.5 (≈ 0.541 µM) | 0.5 (≈ 0.541 µM) | 0.5 (≈ 0.541 µM) | 0.5 (≈ 0.541 µM) | – |
| Clc1ccc(COC(Cn2ccnc2)c2ccc(Cl)cc2Cl)c(Cl)c1 (centres undefined) [MICONAZOLE] | 0.125 (≈ 0.3 µM) | 0.5 (≈ 1.2 µM) | 0.5 (≈ 1.2 µM) | 0.5 (≈ 1.2 µM) | 1 (≈ 2.4 µM) | – |
| CCCCCOc1ccc(-c2cc(-c3ccc(C(=O)N[C@H]4C[C@@H](O)[C@@H](O)NC(=O)[C@@H]5[C@@H](O)[C@@H](C)CN5C(=O)[C@H]([C@H](O)CC(N)=O)NC(=O)[C@H]([C@H](O)[C@@H](O)c5ccc(O)c(OS(=O)(=O)O)c5)NC(=O)[C@@H]5C[C@@H](O)CN5C(=O)[C@H]([C@@H](C)O)NC4=O)cc3)no2)cc1 (X1-[Orn(4R-OH,5R-OH)]T[Hyp][hTyr(3S-OH,4S-OH,3'-OSO3H)][Gln(3R-OH)][Pro(3S-OH,4S-Me)]; lactam 1-C) | – | – | – | – | – | growth inhibition (GI) (Nakaseomyces glabratus [8]): Active; growth inhibition (GI) (Nakaseomyces glabratus [9]): inactive; growth inhibition (GI) (Nakaseomyces glabratus [10]): Active; growth inhibition (GI) (Nakaseomyces glabratus [11]): inactive; growth inhibition (GI) (Nakaseomyces glabratus [12]): Active |
| OC(Cn1cncn1)(Cn1cncn1)c1ccc(F)cc1F [FLUCONAZOLE] | 4 (≈ 13.1 µM) | 16 (≈ 52.2 µM) | 16 (≈ 52.2 µM) | 16 (≈ 52.2 µM) | 32 (≈ 104 µM) | growth inhibition (GI) (Nakaseomyces glabratus [13]): Active; growth inhibition (GI) (Nakaseomyces glabratus [14]): inactive; growth inhibition (GI) (Nakaseomyces glabratus [15]): inactive; growth inhibition (GI) (Nakaseomyces glabratus [16]): Active; growth inhibition (GI) (Nakaseomyces glabratus [17]): Active |
| C[C@@H](c1ncncc1F)[C@](O)(Cn1cncn1)c1ccc(F)cc1F [VORICONAZOLE] | 0.125 (≈ 0.358 µM) | 0.25 (≈ 0.716 µM) | 0.25 (≈ 0.716 µM) | 0.25 (≈ 0.716 µM) | 0.5 (≈ 1.43 µM) | – |
| Nc1c(/N=N/c2ccc(-c3ccc(/N=N/c4cc(S(=O)(=O)O)c5ccccc5c4N)cc3)cc2)cc(S(=O)(=O)O)c2ccccc12 | – | – | – | – | – | growth inhibition (GI) (Nakaseomyces glabratus [18]): Active; growth inhibition (GI) (Nakaseomyces glabratus [19]): Active |

— ChEMBL document CHEMBL1255408, “Roles of calcineurin and Crz1 in antifungal susceptibility and virulence of Candida glabrata” (2010)
